# Assay: Toxicity liver stage against HepG2, at 10uM
# Type: cell-based
# Parameters: test concentration 10 uM, cell line HepG2-A16-CD81EGFP
# Settings: human, HepG2-A16-CD81EGFP cells; read-out: INHIBITION
# Method in brief: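 Uninfected HepG2-A16-CD81EGFP cells, 3 × 10^3 per well, 1536-well, plated on prespotted compound at 10 μM final, parasite-free screening media added to match infected plates; puromycin 10 μM positive, DMSO 0.5% negative; run in parallel with 48 h PbLuc assay at 37 °C, 5% CO2; viability by CellTiter-Glo luminescence, normalized to controls.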
row,SMILES,cytotoxicity at 10 µM
1,COC(=O)CCCC(=O)N1CCC(CO)(CCc2ccccc2)CC1,1.34%
2,Nc1nnc(SCc2cc(=O)n3c4c(sc3n2)CCCC4)s1,7.83%
3,O=S1(=O)N(c2ccccc2)C[C@H](O)[C@]12CCNC2,0.827%
4,CC(C)CNC(=O)CNc1c(NCc2ccncc2)c(=O)c1=O,-4.44%
5,O=C(Cn1ccc2ccccc21)Nc1cc(N2CCOCC2)ncn1,-14%
6,COCCn1cnc(-c2nc(C(=O)N3CCOCC3)c3ccccn23)c1,-10.3%
7,COCC1CN(C(=O)Cc2cccs2)Cc2nnn(CC3CC3)c21 (centres undefined),5.98%
8,Cc1nc(N2CCOCC2)nc2c1CCN(C(=O)C1CC1)CC2,2.23%
9,O=C(c1ccc[nH]1)N1CCOCC2(CCN(C3CCOCC3)C2)C1 (centres undefined),10.7%
10,NC(=O)C1CCN(C(=O)Cn2ccc3cc(Br)ccc32)CC1,11.1%
11,Cc1nc(C(Cc2ccsc2)NC(=O)CN2CCOCC2)sc1C (centres undefined),2.7%
12,Cc1cc(O)nc(C2CCN(C(=O)CO)CC2)n1,0.01%
13,CS(=O)(=O)c1cc(Cl)cnc1C1CCCN(C(=O)C2CCOCC2)C1 (centres undefined),4.34%
14,O=C(CN1CCCCCC1)N1CCc2nnc(C3CCCNC3)n2CC1 (centres undefined),-5.56%
15,Cc1nc(C2CCN(C(C)C)CC2)sc1Br,-3.02%
16,O=C(Cc1ccc(O)cc1)N1CCCC(O)(CN2CCOCC2)CC1 (centres undefined),-1.45%
17,Cc1noc(C)c1-c1ccc(C2CCCN2CCC(N)=O)nc1 (centres undefined),1.94%
18,Cc1cccc(CC2CCCN(C(=O)C3CCOCC3)C2)n1 (centres undefined),2.16%
19,Cc1noc(C)c1-c1cccc(CC2CCN(C(=O)CCC(=O)O)C2)n1 (centres undefined),-8.44%
20,CC(C)(C)c1n[nH]c(C2CN(CCNC3CCCCC3)CCO2)n1 (centres undefined),6.86%
21,COc1ccc(OC)c(CNC2CCCN(c3cccnn3)C2)c1 (centres undefined),-4.67%
22,CC(Oc1cc(Cl)cc(Cl)c1)C(=O)NCCC(=O)N(C)C (centres undefined),-6.51%

row,SMILES,cytotoxicity at 10 µM
1,Cc1nccn1CCCC(=O)Nc1nc(C(C)C)nn1C,-1.37%
2,CCOC(=O)CNC(=O)c1scnc1C,5.35%
3,COCCN(CCC#N)S(=O)(=O)c1ccc(F)cc1Cl,2.13%
4,CCN(CC)C(=O)CNC(=O)c1cnc(-c2ccccc2)nc1,12.7%
5,Cc1cccc(C(=O)NC2CCN(c3cnn(C)c3)C2=O)c1C (centres undefined),-1.2%
6,CC(CNC(=O)c1cc(Cl)ccc1I)N1CCCC1 (centres undefined),-5.28%
7,Cc1nc(CN2CCN(C(=O)CCc3nc(C(C)(C)C)no3)CC2)cs1,3.64%
8,Cc1ccc(CN(C)C(=O)Cn2nc(-c3ccc(F)cc3)oc2=O)cc1,-20.6%
9,Cc1ccc(CC(=O)N2CCCCC2Cn2cccn2)cn1 (centres undefined),-130%
10,Cc1ccc(OCCCC(=O)NC(C)c2ccc(S(N)(=O)=O)cc2)cc1 (centres undefined),-2.69%
11,O=C(c1ccccc1)C1CCN(Cc2cc3c(cc2O)CCC3)CC1,24.2%
12,O=C(NC1CC1)NC(c1cc(F)ccc1F)C1CC1 (centres undefined),-12.8%
13,CCn1c(CN(C)C(=O)c2ccc(OC)nc2)nc2ccccc21,-6.23%
14,CCCOc1ccc(CNCCn2cccn2)cc1,9.66%
15,CC/C=C(/C)C(=O)N1CCN(C2=NCC(C)S2)CC1 (centres undefined),-145%
16,COc1ccc(C(=O)NCCCNc2ncccn2)c(OC)c1,-7.4%
17,CCCc1nnc(NCc2ccc(OC)c(C#N)c2)o1,-0.808%
18,CCOC(C(=O)N1CCn2c(C)nnc2C1)c1ccccc1 (centres undefined),4.93%
19,CC(Cn1cccn1)NCCS(=O)(=O)c1ccc(Cl)cc1 (centres undefined),-6.19%
20,CCN(Cc1ccoc1)C(C(N)=O)c1ccc(C#N)cc1 (centres undefined),-18.6%
21,C1CCC(NCC2(N3CCOCC3)CCSC2)C1 (centres undefined),-10.8%
22,CN1CCN(S(=O)(=O)c2cccc(F)c2)c2cnccc21,-2.95%

row,SMILES,cytotoxicity at 10 µM
1,CC(=O)Nc1cc(Br)cnc1OCC(F)(F)F,5.69%
2,COc1ccc2c(ccn2CC(=O)N2CCCC2c2cnn(C)c2)c1 (centres undefined),3.74%
3,Cc1cc(F)c(S(=O)(=O)Nc2ccn(CCCC#N)n2)cc1F,19.3%
4,COc1ccc(N2CCCN(CC(=O)N3CCNC(=O)C3)CC2)cc1,6.06%
5,Cc1ncc(CNCC2CCC(C(N)=O)CC2)n1-c1ccccc1 (centres undefined),-12.9%
6,O=C(Cc1cccs1)N1Cc2nc(CN3CCCC3)oc2C1,-2.87%
7,CC1c2ncc(Cn3cccn3)n2CCN1S(=O)(=O)C1CC1 (centres undefined),-108%
8,COCCN1CCN(c2cc(OC)ncn2)Cc2ccc(C)nc21,-99.2%
9,CN(Cc1cc(C(C)(C)C)n[nH]1)C(=O)c1c[nH]nc1-c1cccc(F)c1,-3.39%
10,CCCSCC(=O)N1CCCC(CO)(CCC)C1 (centres undefined),4.86%
11,Cc1ccc(O)c(CN2CCCCC2CCN2CCOCC2)c1 (centres undefined),4.25%
12,COC(=O)c1ccc(CNC(=O)CN2C[C@@H](NC(C)=O)[C@H](C(C)C)C2)o1,-0.921%
13,COCCCC1(C(=O)O)CCCN(C(=O)c2ccc(C(C)C)[nH]c2=O)C1 (centres undefined),-52.9%
14,Cc1ccc([C@@H]2CN(C(=O)CCc3cc(Cl)no3)C[C@H]2N(C)C)cc1,6.74%
15,CNc1ncc(CN(C)C(=O)c2ccc(C3CCCO3)s2)cn1 (centres undefined),10.2%
16,COc1ncccc1C1CC(=O)NCc2nc3ccccn3c21 (centres undefined),-5.72%
17,N#Cc1c(C2CCOC2)cc(-c2ccc(N3CCCCC3)cc2)nc1N (centres undefined),-8.78%
18,O=C(O)C1(Oc2cccc(F)c2)CCN(c2ccncc2)CC1,0.423%
19,Cc1nnc(N2CCC(CCn3ccnc3C)CC2)o1,-8.14%
20,O=C1CC(c2ncc(-c3ccc4c(c3)OCCO4)[nH]2)CN1C1CC1 (centres undefined),-4.62%
21,Cc1cnc(C)c(N2CCN(CCCc3[nH]nc(C)c3C)CC2)n1,-10%
22,Cc1nnsc1CN(C)C(=O)CCn1cnc2ccccc21,14.7%

row,SMILES,cytotoxicity at 10 µM
1,C=C(C)COc1cccc(C(=O)N(C)C(C)c2c(C)n[nH]c2C)c1 (centres undefined),2.8%
2,O=C(O)c1ccnc(-c2ccnc(N3CCC(F)(F)CC3)n2)c1,-12.3%
3,CCc1cnc(N)nc1NCCn1cc(Cl)cn1,1.5%
4,CC(=O)N[C@@H]1CN(C2CCN(c3cccc(Cl)c3)CC2)C[C@H]1C(C)C,1.6%
5,CC(C)c1cncnc1N1CC[C@H](N2CCOCC2)[C@H](CCCO)C1,5.86%
6,CC(C)c1cc(CN2CCNCC2)no1,-10.9%
7,CCOCC(=O)N1C[C@@H](O)[C@H](N(C)Cc2ccc(OC)cc2)C1,0.307%
8,O=c1oc(-c2ccc(F)cc2)nn1CN1CCN(CC2CC2)CC1,1.44%
9,O=C(NCc1ccccc1Cn1cncn1)C1CCCCC1,-2.06%
10,CNS(=O)(=O)c1ccc(C(=O)N2CCCCC2c2ccc(C)cc2)o1 (centres undefined),-9.8%
11,CN(C)C(=O)CCCS(=O)(=O)Cc1cc(Cl)c2c(c1)OCO2,-4.52%
12,Cc1cnn(CC2CN(CC(=O)Nc3nncs3)CCO2)c1 (centres undefined),-10%
13,CC(C)(CNC(=O)CCCOc1cccc(F)c1)C(N)=O,-6.54%
14,COc1ccc(COCC(=O)N2CCN(CC(C)(C)O)CC2)cc1,-4.92%
15,Cn1cc(C(=O)CC2CCCN2C(=O)c2cccc3ncccc23)cn1 (centres undefined),6.19%
16,CCc1ccccc1C(=O)N1CCCC1CC(=O)c1cnn(C)c1 (centres undefined),-1.22%
17,Cc1nc(C)n(C2CCCN(C(=O)CCCNc3ncccn3)C2)n1 (centres undefined),-4.26%
18,Cn1cnnc1C1CCN(C(=O)Cc2ccc3c(c2)OCCO3)CC1,-10.4%
19,COc1cc(CNCc2c(C)nn(C)c2N(C)C)ccc1C,-9.16%
20,CCc1sc(-c2nnc(CNCCn3cc(C)cn3)o2)cc1C,-8.75%
21,Fc1cccc(F)c1Cn1c(C2CCCNC2)cc2cccnc21 (centres undefined),2%
22,CS(=O)(=O)N1C[C@H](C(=O)Nc2cccnc2)C[C@H]2OCC[C@H]21,11.3%

row,SMILES,cytotoxicity at 10 µM
1,O=C(Cc1ccsc1)N1C[C@@H]2COC[C@]2(COCc2cccnc2)C1,2.98%
2,Cc1ccc(CN2CCCC3(COCCN(Cc4c[nH]nn4)C3)C2)o1 (centres undefined),-5.47%
3,O=C(Cc1ccsc1)N1C[C@@H]2OCCN(CC3CCCO3)[C@@H]2C1 (some centres undefined),-4.42%
4,CCOCC1CN(Cc2ccc(OC)cc2)Cc2nn(C)cc21 (centres undefined),3.65%
5,O=C([C@@H]1CCO[C@@H]2CCN(Cc3ccc(F)cc3)C[C@H]21)N1CCCCO1,11.9%
6,CN(C)C(=O)N1CCC2(CC1)CN(Cc1ccccn1)C(=O)CO2,2.99%
7,c1ccc(CN2Cc3[nH]nc(COCC4CC4)c3C2)nc1,-1.83%
8,CCCS(=O)(=O)N1Cc2nccn2CC(CN2CCCC2)C1 (centres undefined),-131%
9,CCC1=N[C@@]2(CC[C@@H]3CN(Cc4cccc(Cl)c4)C[C@@H]32)C(=O)N1C,-102%
10,Fc1ccccc1CN1CCCC2(CCN(c3ncccn3)CC2)C1,-132%
11,O=C(CC1CC1)N1CCC2(CC1)CN(c1cccnc1)C(=O)CO2,-90.8%
12,CS(=O)(=O)N[C@@H]1CCN(Cc2nccs2)[C@H]1Cc1ccncc1,-2.48%
13,CC(C)CN1CCC2(C=C(C(=O)N(C)C)c3ccccc32)CC1,-97.4%
14,Cc1ccc(C(=O)N2C[C@@H]3CCCO[C@@H]3[C@H](N3CCCC3)C2)cn1,-3.8%
15,c1cncc(CN2CCc3ncnc(C4CCOC4)c3CC2)c1 (centres undefined),5.02%
16,CN(Cc1ccco1)[C@@H]1CN(Cc2cccnc2)C[C@@H]2CCCO[C@@H]21,8.49%
17,Cc1occc1C(=O)N1C[C@H]2CCCC(OCc3cccnc3)[C@H]2C1 (some centres undefined),2.72%
18,Cn1cc(CN2C[C@@H]3COC[C@]3(CNC(=O)c3ccccc3)C2)cn1,-4.02%
19,O=C(NC[C@H]1CCCO1)c1ccc(S(=O)(=O)N2C[C@H]3C[C@@H]2CN3)cc1,2.5%
20,CN(C)S(=O)(=O)N1C[C@H]2CC[C@@H](C1)N(C/C=C/c1ccc(F)cc1)C2,-1.23%
21,CCOc1ccc(C(=O)N2C[C@@H]3CC[C@H]2CN(C(=O)C2CCC2)C3)cc1,-4.68%

# — ChEMBL document CHEMBL4513216, “Probing the Open Global Health Chemical Diversity Library for Multistage-Active Starting Points for Next-Generation Antimalarials” (ACS Infect Dis, 2020)
